Assay outcomes from PubChem.
Hits are enriched below; roughly 1.9% of the tested compounds scored in any of these assays.
ARFGAP1 inhibitor = inhibitors of rat ARFGAP1; Arfgap1-stimulated ARF1 GTP hydrolysis, GDP FP detection; inhibition, % at 16.5 µM; 360,000 compounds, 0.26% hits;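 active = inhibition above a per-plate limit, mean inhibition of low control wells plus 3 SD, cut at about 25% in these data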;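 also: 0% = DMSO wells with enzyme and 100% = wells lacking Arfgap1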
Target sequence (Q62848 1-136 limits assumed): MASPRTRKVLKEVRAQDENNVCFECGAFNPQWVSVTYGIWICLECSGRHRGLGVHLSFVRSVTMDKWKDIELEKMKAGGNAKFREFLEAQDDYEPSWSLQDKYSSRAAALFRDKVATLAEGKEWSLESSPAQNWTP
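Assay system: Rat Arfgap1 GAP domain (His6, aa 1-136), purified enzyme | Buffer or medium: HEPES 25 mM pH 7.5, NaCl 150 mM, MgCl2, DTT | Schedule: GTP hydrolysis reaction 2 h at 25 °C | Signal: FP of antibody-bound GDP Alexa 633 tracer, ex 620/em 688 nm | Measure: Percent inhibition of Arfgap1-stimulated GTP hydrolysis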
PLCg1 inh = PLC-gamma1 (human) inhibition, primary screen. purified PLC-gamma1, fluorogenic substrate, fluorescence. inhibition, % at 12.2 µM. 370,000 compounds, 0.84% hits. AID 720700
PLC-beta3 inh = blocks human PLC-beta3 enzyme activity; Q01970; Purified PLC-beta3, fluorogenic substrate, fluorescence; inhibition, % at 12.2 µM; 370,000 compounds, 0.18% hits; in the data active = inhibition above about 11%;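 also: 0% = median of compound wells on plate and 100% = full blocker control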
ASAP1 inh = inhibitors of human ASAP1 ArfGAP activity; Q9ULH1; AID 624377; ASAP1-stimulated ARF1 GTP hydrolysis, GDP FP detection; 360,000 compounds, 0.19% hits; inhibition, % at 16.5 µM; in the data active = inhibition above about 25%;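 also: 0% = vehicle with enzyme and substrate and 100% = no enzyme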
HGIII-sPLA2 inh = Blocks human group III sPLA2 activity. 370,000 compounds, 0.56% hits. QFRET BODIPY PC-A2 liposome hydrolysis, fluorescence. AID 743126. Q9NZ20. inhibition, % at 12.2 µM;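 active = inhibition above mean plus 3 SD of compounds lying within the high and low control bounds, cut at about 19% in these data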;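 also: 0% = median of test compound wells and 100% = no enzyme DMSO wells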
Target sequence (Q9NZ20 whole entry, looked up): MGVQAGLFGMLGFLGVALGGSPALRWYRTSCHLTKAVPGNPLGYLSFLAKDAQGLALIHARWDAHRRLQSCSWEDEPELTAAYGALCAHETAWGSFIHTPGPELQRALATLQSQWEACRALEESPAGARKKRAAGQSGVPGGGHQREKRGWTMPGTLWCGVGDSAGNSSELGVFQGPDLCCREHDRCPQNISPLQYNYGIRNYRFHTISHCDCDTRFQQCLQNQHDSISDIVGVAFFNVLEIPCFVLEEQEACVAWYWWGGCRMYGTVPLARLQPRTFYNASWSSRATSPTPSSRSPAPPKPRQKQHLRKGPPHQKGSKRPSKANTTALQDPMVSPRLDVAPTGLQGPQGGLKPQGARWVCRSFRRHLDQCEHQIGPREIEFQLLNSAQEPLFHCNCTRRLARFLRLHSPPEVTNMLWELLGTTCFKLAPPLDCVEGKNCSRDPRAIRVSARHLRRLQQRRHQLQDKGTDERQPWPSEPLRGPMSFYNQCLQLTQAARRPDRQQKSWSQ
PLCg1 ctr = inhibits human PLC-gamma1 in PLC-beta3 counter-screen | inhibition, % at 12.3 µM | 3,300 compounds, 3.1% hits | shares compounds with PLCg1 inh | purified PLC-gamma1, fluorogenic substrate, fluorescence
PLCb3 confirm = confirmation of human PLC-beta3 inhibitors; shares compounds with PLCg1 inh; purified PLC-beta3, fluorogenic substrate fluorescence; inhibition, % at 12.3 µM; 3,300 compounds, 1% hits; in the data active = inhibition above about 11%
Starred values were filed as active, the others as inactive; x = no result given. Rule as the data show it, unless noted: active = inhibition above about 9.5%; inactive = the rest.

SMILES	ARFGAP1 inhibitor	PLCg1 inh	PLC-beta3 inh	ASAP1 inh	HGIII-sPLA2 inh	PLCg1 ctr	PLCb3 confirm
COc1cc(C(=O)NCC2(N(C)C)CCCCC2)ccc1OCc1ccccc1	14	13*	7	4	14	0	3
CCn1c(Cc2cccs2)nnc1SCC(=O)Nc1ccccc1-c1ccccc1	x	3	3	x	-6	x	x
O=S(=O)(c1ccc(NC(=S)N/N=C/c2ccc(O)c(O)c2)cc1)N1CCOCC1	-2	-12	-23	3	-3	x	x
O=C(c1cnsn1)N1CCN(c2ccccc2)CC1	8	7	11*	1	10	-1	1
Cc1ccc(C(=O)Nc2nc(-c3ccccn3)cs2)s1	-1	-16	-31	7	7	x	x
Cc1ccc2cc(CCNC(=O)C3CCCC3)c(=O)[nH]c2c1	-1	3	11*	1	2	-7	-2
O=C(O)C(Cc1ccccc1)N1C(=O)/C(=C/C=C/c2ccco2)SC1=S (stereo not given)	-38	-1	-38	0	1	x	x
O=C1N=C2SCCN2/C1=C\c1ccccc1Cl	3	11*	-1	0	-29	-8	-6
CCOc1ccc(S(=O)(=O)Nc2cc(Cl)ccc2O)cc1	17	13*	0	4	-39	-2	-4
COc1ccc(C(=O)Cn2c(C)nc([N+](=O)[O-])c2Br)cc1	3	5	-5	0	5	x	x
COc1ccc(C(=O)Nc2ccc(S(=O)(=O)N3CCCCC3C)cc2)c(OC)c1OC (stereo not given)	-1	10*	12*	-1	-15	3	-1
CCN(CC)S(=O)(=O)c1ccc(N2CCOCC2)c(NC(=O)c2ccccc2)c1	6	2	2	4	-1	x	x
CCOc1ncccc1C(=O)OCC(=O)c1c(N)n(C)c(=O)n(C)c1=O	-12	8	11*	-6	10	-6	-3
CCN1C(=O)[C@@H]2[C@@H]3CN(S(=O)(=O)c4ccc(C)cc4)[C@@H](c4ccccc4)[C@@H]3C(=O)C[C@@H]2C1=O	-4	-3	-1	0	-37	x	x
Cc1cc(C)nc(NC(=O)CSc2nnnn2-c2ccccc2)n1	-10	12*	1	2	-2	0	2
O=C(CSc1nnc(-c2cccnc2)n1-c1ccccc1)Nc1ccc2c(c1)OCCO2	x	3	2	x	3	x	x
O=S(=O)(CC1NCCc2ccccc21)NCCc1ccccc1 (stereo not given)	x	1	0	x	7	x	x
COC(=O)[C@]12C[C@H](CC(=O)NCc3cccc(C(F)(F)F)c3)C(=O)N(Cc3ccc4c(c3)OCO4)C1=C[C@H](C(C)(C)C)O[C@@H]2C	19	0	8	-1	-4	x	x
COC(=O)[C@@]12CCCCC3=C1N(CCC3)C(=O)[C@H]2CC(=O)NCc1cccc(C(F)(F)F)c1	x	2	3	x	-12	x	x
COc1ccc(N2C(=O)CC(NCC#N)C2=O)cc1 (stereo not given)	-8	1	-5	0	-5	x	x
CCc1ccc(OCC(=O)NC(C)(C)C)cc1	-1	10*	4	6	-9	-6	0
CC1(NC(=O)Cc2c(F)cccc2Cl)CCS(=O)(=O)C1 (stereo not given)	10	13*	-2	-3	0	-2	-7
O=C(CSc1nnc(-c2ccc(Cl)cc2Cl)n1C1CCCCC1)N1CCCC1	-2	11*	1	-9	-7	1	2
COC(=O)C1=C(N)Oc2cc(C)n(Cc3cccnc3)c(=O)c2C1c1cc(OC)ccc1OC (stereo not given)	-1	-3	0	-14	-4	x	x
O=C(O)c1ccccc1C(=O)NCc1cccnc1	3	5	14*	-5	9	-5	3
SMILES	ARFGAP1 inhibitor	PLCg1 inh	PLC-beta3 inh	ASAP1 inh	HGIII-sPLA2 inh	PLCg1 ctr	PLCb3 confirm
COc1cccc(C(=O)N2CCOCC2)c1	5	11*	5	20	7	-2	0
O=C(NNC(=O)C12CC3CC(CC(C3)C1)C2)c1ccccn1	-8	-1	0	5	-2	x	x
Cc1ccc(NC(=O)c2nnn(CC(=O)Nc3ccccc3)c2N)cc1C	6	0	-3	3	-4	x	x
COc1cc(/C=N/NC(=O)c2cccnc2)ccc1OCC(=O)Nc1c(C)cc(C)cc1C	-4	10*	9	-6	8	-50	-50
CCOC(=O)[C@]12CCCCC/C=C\1N(Cc1ccc(OC)cc1)C(=O)[C@H]2CC(=O)N1CCCC1	x	3	0	x	7	x	x
CC12CCC(=O)N1C(C(=O)Nc1cccc(S(=O)(=O)N3CCCCCC3)c1)CS2 (stereo not given)	4	10*	4	4	-12	-4	3
CC(C)(C)C(=O)OC12CCCN(C1)/C(=C/c1cccc(Cl)c1)C2 (stereo not given)	x	2	5	x	0	x	x
COC(=O)C1CN(Cc2ccccc2)CCS(=O)(=O)N1Cc1ccc(Cl)cc1 (stereo not given)	x	2	2	x	0	x	x
CC(C)CN1C(=O)NC(NC(=O)c2cccnc2)(C(F)(F)F)C1=O (stereo not given)	3	11*	7	4	16	-5	1
CCOc1ccc(CCNC(=O)C2CCCN(S(C)(=O)=O)C2)cc1OCC (stereo not given)	-1	3	13*	-10	9	-1	-2
COc1ccccc1N1CCN(S(=O)(=O)CCNC(=O)CCc2ccccc2)CC1	-9	9.7*	-2	-7	1	-6	-4
C=CCNC(=O)Nc1ccc2c(c1)[C@]1(CC(=O)N(CC(C)C)C1c1ccccc1)C(=O)N2C (stereo not given in full)	x	0	-3	x	9	x	x
COC(=O)C1=C(C)N(Cc2ccc(C(F)(F)F)cc2)C(=NCc2ccc(C(F)(F)F)cc2)NC1c1ccccc1C(F)(F)F (stereo not given)	0	-2	4	14	-11	x	x
Cc1ccc(CNC(=O)C(C)OC(=O)c2ccco2)cc1 (stereo not given)	-22	13*	2	2	3	4	2
C/C=C/c1ccccc1OCCCN1CCC(C(O)(c2ccccc2)c2ccccc2)CC1	x	13*	4	x	-24	1	2
Cc1cccc(OCC(=O)OCC(=O)N(CC(C)C)c2c(N)n(Cc3ccccc3)c(=O)[nH]c2=O)c1C	6	14*	10	11	7	-5	-1
COc1ccc(NC(=O)C2CCN(C(=O)c3cccs3)CC2)cc1	7	9.6*	6	3	11	-6	-5
